The source of these data is ChEMBL document CHEMBL4725316, “Discovery of novel anti-breast cancer agents derived from deguelin as inhibitors of heat shock protein 90 (HSP90)” (Bioorg Med Chem Lett, 2020).

The source made the active and inactive calls. The rule behind the calls is not given here. Bounds are passed on as bounds.

For data set [1], the system named is BT-474. The data set can be described thus: Cytotoxicity against human BT-474 cells assessed as reduction in cell viability at 10 uM incubated for 72 hrs by MTS assay relative to control. In kind it is functional. The note with it: BT-474, read-out: INH. A digest of the protocol:
(§1)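 Single-concentration primary screen: trastuzumab-sensitive BT474, trastuzumab-resistant JIMT-1 (HER2-positive breast cancer) or normal human embryonic kidney HEK293 cells exposed to compound at 10 μM for 72 h; viability by MTS assay versus DMSO control. Mean ± SEM of at least three independent experiments; Student's t-test.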
(In general: Tetrazolium dyes change colour on reduction, which living cells bring about.)

The test system of data set [2] is JIMT-1. Description: Cytotoxicity against human JIMT-1 cells assessed as reduction in cell viability at 10 uM incubated for 72 hrs by MTS assay relative to control. In kind it is functional. The following applies: JIMT-1, read-out: INH. A digest of the protocol:
as §1

Another data set deals with HEK293. The data set can be described thus: Cytotoxicity against human HEK293 cells assessed as reduction in cell viability at 10 uM incubated for 72 hrs by MTS assay. In kind it is cell-based. The following applies: hek293, 72 h. A digest of the protocol: as §1
Data set [3] has as its system BT-474. The data set can be described thus: Cytotoxicity against human BT-474 cells assessed as reduction in cell viability incubated for 72 hrs by MTS assay. In kind it is functional, cell-based. A digest of the protocol:
(§2)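 Dose-response in BT474 (trastuzumab-sensitive) and JIMT-1 (trastuzumab-resistant) HER2-positive breast cancer cells: compound at 0.1, 0.5, 1, 5, 10 or 20 μM for 72 h, viability by MTS assay. IC50 with 95% confidence intervals calculated from the curves; mean ± SEM of at least three independent experiments, one-way ANOVA with Bonferroni post hoc test versus DMSO control.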

Data set [4] deals with JIMT-1. Description: Cytotoxicity against human JIMT-1 cells assessed as reduction in cell viability incubated for 72 hrs by MTS assay. In kind it is functional, cell-based. A digest of the protocol: as §2
For data set [5], the target named is T1, Heat shock protein HSP90 (Homo sapiens) (UniProt P07900+P08238). Description: Inhibition of HSP90 in human BT-474 cells assessed as reduction in HER2 expression at 10 uM incubated for 72 hrs by immunoblot analysis. In kind it is cell-based. A digest of the protocol:
(§3)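 BT474 and JIMT-1 cells treated 72 h with indicated compound concentrations or vehicle; 30 μg total lysate protein resolved by SDS-PAGE and immunoblotted for HER2, phospho-HER2 (Tyr1221/1222), EGFR, phospho-EGFR (Tyr1068), survivin, HSP90 and HSP70, with actin as loading control.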
On the technique in general: In western blotting, separated proteins are transferred to a membrane and probed.

Data set [6] has as its target T1, Heat shock protein HSP90 (Homo sapiens). Description: Inhibition of HSP90 in human BT-474 cells assessed as reduction in HER2 phosphorylation at 10 uM incubated for 72 hrs by immunoblot analysis. In kind it is cell-based. A digest of the protocol:
as §3

For data set [7] the target is unchanged. Description: Inhibition of HSP90 in human BT-474 cells assessed as reduction in EGFR expression at 10 uM incubated for 72 hrs by immunoblot analysis. In kind it is cell-based. A digest of the protocol: as §3
The target is the same in data set [8]. Description: Inhibition of HSP90 in human BT-474 cells assessed as reduction in EGFR phosphorylation at 10 uM incubated for 72 hrs by immunoblot analysis. In kind it is cell-based. A digest of the protocol:
as §3

The target is the same in data set [9]. The data set can be described thus: Inhibition of HSP90 in human BT-474 cells assessed as reduction in survivin expression at 10 uM incubated for 72 hrs by immunoblot analysis. In kind it is cell-based. A digest of the protocol:
as §3

For data set [10] the target is unchanged. Description: Inhibition of HSP90 in human JIMT-1 cells assessed as reduction in HER2 expression at 5 uM incubated for 72 hrs by immunoblot analysis. In kind it is cell-based. A digest of the protocol: as §3
For data set [11] the target is unchanged. Description: Inhibition of HSP90 in human JIMT-1 cells assessed as reduction in HSP90 expression at 5 uM incubated for 72 hrs by immunoblot analysis. In kind it is cell-based. A digest of the protocol:
as §3

For data set [12] the target is unchanged. The data set can be described thus: Inhibition of HSP90 in human JIMT-1 cells assessed as reduction in HER2 phosphorylation at 5 uM incubated for 72 hrs by immunoblot analysis. In kind it is cell-based. A digest of the protocol:
as §3

The target is the same in data set [13]. Description: Inhibition of HSP90 in human JIMT-1 cells assessed as reduction in EGFR expression at 5 uM incubated for 72 hrs by immunoblot analysis. In kind it is cell-based. A digest of the protocol:
as §3

Data set [14] has the same target. The data set can be described thus: Inhibition of HSP90 in human JIMT-1 cells assessed as reduction in EGFR phosphorylation at 5 uM incubated for 72 hrs by immunoblot analysis. In kind it is cell-based. A digest of the protocol: as §3
For data set [15] the target is unchanged. The data set can be described thus: Inhibition of HSP90 in human JIMT-1 cells assessed as reduction in survivin expression at 5 uM incubated for 72 hrs by immunoblot analysis. In kind it is cell-based. A digest of the protocol: as §3
The target is the same in data set [16]. The data set can be described thus: Inhibition of HSP90 in human JIMT-1 cells assessed as reduction in HSP70 expression at 5 uM incubated for 72 hrs by immunoblot analysis. In kind it is cell-based. A digest of the protocol:
as §3

Data set [17] shares this target. The data set can be described thus: Inhibition of HSP90 in human BT-474 cells assessed as reduction in HSP70 expression at 10 uM incubated for 72 hrs by immunoblot analysis. In kind it is cell-based. A digest of the protocol:
as §3

The target is the same in data set [18]. The data set can be described thus: Inhibition of HSP90 in human BT-474 cells assessed as reduction in HSP90 expression at 10 uM incubated for 72 hrs by immunoblot analysis. In kind it is cell-based. A digest of the protocol: as §3
Data set [19] shares this target. Description: Inhibition of HSP90 in human BT-474 cells assessed as reduction in HSP70 expression at 10 uM incubated for 24 hrs by DAPI staining based confocal microscopy. In kind it is cell-based. A digest of the protocol: (§4)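 Immunocytochemistry: cells treated 24 h with compound (10 μM) or geldanamycin (0.3 μM), immunostained for HSP70 with DAPI nuclear counterstain, imaged by confocal microscopy at ×500 original magnification.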

Data set [20] shares this target. The data set can be described thus: Inhibition of HSP90 in human JIMT-1 cells assessed as reduction in HSP70 expression at 10 uM incubated for 24 hrs by DAPI staining based confocal microscopy. In kind it is cell-based. A digest of the protocol:
as §4

Turning to `COc1cc(NC(=O)c2ccc3c(c2OC)C=CC(C)(C)O3)ccc1OCCCC1CCN(C)CC1`, the inhibition at 10 µM in the data set on BT-474 [1] and in the data set with JIMT-1 [2] was more than 50% throughout.
As to `COc1cc(NC(=O)c2ccc3c(c2OC)C=CC(C)(C)O3)ccc1OCCC1CCCCN1C` (centres undefined), the inhibition at 10 µM with BT-474 [1] and in the data set on JIMT-1 [2] was more than 50% throughout.
With `COc1cc(NC(=O)c2ccc3c(c2OC)C=CC(C)(C)O3)ccc1OCCCC1CCN(CCO)CC1`, the inhibition at 10 µM in the data set on BT-474 [1] and in the data set with JIMT-1 [2] was more than 50% each time.
For the compound `COc1cc(NC(=O)c2ccc3c(c2OC)C=CC(C)(C)O3)ccc1OCC1CCN(C)CC1`, the inhibition at 10 µM in the data set with BT-474 [1] and with JIMT-1 [2] was more than 50% in each case.
For `COc1cc(NC(=O)c2ccc3c(c2OC)C=CC(C)(C)O3)ccc1OCCCC1CCNCC1`, the inhibition at 10 µM in the data set with BT-474 [1] and in the data set with JIMT-1 [2] was more than 50% each time.
Take `COc1cc(NC(=O)c2ccc3c(c2OC)C=CC(C)(C)O3)ccc1OCCC1CCCCN1` (centres undefined): the inhibition at 10 µM in the data set on BT-474 [1] and in the data set on JIMT-1 [2] was more than 50% throughout. Also, the figures for the Activity entry in the data set on HEK293, in the data set with BT-474 [3] and in the data set on JIMT-1 [4] were “Non-Toxic”, “Dose-dependent effect” and “Dose-dependent effect”, respectively. The IC50 with BT-474 [3] (BT-474, 72 h) turned out to be 8.53 µM; in the data set on JIMT-1 [4] (JIMT-1, 72 h), 4.45 µM. Further, the inhibition result in data set [5], in data set [6], in [7], in [8], in [9] and in data set [10] was “Active” throughout. The inhibition entry in [12], in data set [13], in data set [14] and in [15] was “Active” throughout. The inhibition result in data set [11], in data set [16], in data set [17], in [18], in data set [19] and in data set [20] was “inactive” in each case.
On to `COc1cc(NC(=O)c2ccc3c(c2OC)C=CC(C)(C)O3)ccc1OCC1CCNCC1`, for which the inhibition at 10 µM in the data set on BT-474 [1] and in the data set with JIMT-1 [2] was more than 50% throughout.
In the case of `COc1cc(NC(=O)c2ccc3c(c2OC)C=CC(C)(C)O3)ccc1OCCCC1CCCCN1` (centres undefined), the inhibition at 10 µM in the data set with BT-474 [1] and in the data set on JIMT-1 [2] was more than 50% throughout.
In the case of `COc1cc(NC(=O)c2ccc3c(c2OC)C=CC(C)(C)O3)ccc1OCCCN1CCCCC1`, the inhibition at 10 µM in the data set with BT-474 [1] and in the data set with JIMT-1 [2] was more than 50% throughout.

By IC50 is commonly meant the concentration that gives 50% inhibition.
